Assay results published in ChEMBL document CHEMBL2331121, “Design, synthesis, and pharmacological characterization of N- and O-substituted 5,6,7,8-tetrahydro-4H-isoxazolo[4,5-d]azepin-3-ol analogues: novel 5-HT(2A)/5-HT(2C) receptor agonists with pro-cognitive properties” (J Med Chem, 2013).
Activity calls are given as the source filed them. The calls are words filed in the database; no cut-off is given here.

Experiments:
[1] = molecular target: T1, 5-hydroxytryptamine receptor 2C (Rattus norvegicus) (UniProt P08909); assay: Displacement of [125I]-N-(p-I-Bn)-THAZ from 5HT2C in rat cerebral cortex membrane at 300 uM after 1 hr by scintillation counting analysis; type: cell membranes
T1 sequence (whole entry): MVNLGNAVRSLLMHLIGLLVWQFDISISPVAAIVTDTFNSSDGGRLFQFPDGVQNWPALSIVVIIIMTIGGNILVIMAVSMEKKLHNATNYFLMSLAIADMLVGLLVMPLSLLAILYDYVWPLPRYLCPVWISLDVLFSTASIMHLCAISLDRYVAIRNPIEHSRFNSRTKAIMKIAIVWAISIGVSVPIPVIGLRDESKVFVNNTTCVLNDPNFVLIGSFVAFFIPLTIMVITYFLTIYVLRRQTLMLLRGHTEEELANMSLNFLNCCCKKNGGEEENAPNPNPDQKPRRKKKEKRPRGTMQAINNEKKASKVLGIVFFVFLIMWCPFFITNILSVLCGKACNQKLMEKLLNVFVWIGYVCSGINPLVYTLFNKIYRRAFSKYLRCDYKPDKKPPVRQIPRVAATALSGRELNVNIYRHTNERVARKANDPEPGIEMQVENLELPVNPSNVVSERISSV

[2] = molecular target: T2, 5-hydroxytryptamine receptor 2A (Homo sapiens, UniProt P28223); assay: Antagonist activity at human 5HT2A receptor expressed in HEK293 cells assessed as inhibition of 5HT-induced intracellular calcium release at 1 mM measured for 90 secs by fluorescence assay; type: functional, cell-based
How it was run: (§1)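 Fluo-4/Ca²⁺ read-out in stable h5-HT2A or h5-HT2C HEK293 cells (HBSS/HEPES/probenecid buffer, pH 7.4). Antagonist was added after the dye-loading wash, then cells were challenged with an EC₇₅−EC₈₅ concentration of 5-HT. Emission at 525 nm was monitored up to 90 s after agonist addition. Duplicate, repeated in independent experiments.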

[3] = molecular target: T2, 5-hydroxytryptamine receptor 2A; assay: Agonist activity at human 5HT2A receptor expressed in HEK293 cells assessed as induction of intracellular calcium release at 1 mM measured for 90 secs by fluorescence assay; type: functional, cell-based
How it was run: (§2)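 Stable polyclonal h5-HT2A or h5-HT2C HEK293 cells plated on poly-D-lysine wells, loaded next day with Fluo-4/AM for 1 h at 37 °C. Buffer was HBSS with 20 mM HEPES, 1 mM CaCl₂, 1 mM MgCl₂, 2.5 mM probenecid, pH 7.4. Fluorescence read at 485/525 nm before and up to 90 s after agonist addition. Responses normalised to 5-HT on the same plate. Duplicate, 4−10 experiments.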

[4] = molecular target: T3, 5-hydroxytryptamine receptor 2C (Homo sapiens) (UniProt P28335); assay: Antagonist activity at human 5HT2C receptor expressed in HEK293 cells assessed as inhibition of 5HT-induced intracellular calcium release at 1 mM measured for 90 secs by fluorescence assay; type: functional, cell-based; how it was run: as §1
T3 sequence (whole entry): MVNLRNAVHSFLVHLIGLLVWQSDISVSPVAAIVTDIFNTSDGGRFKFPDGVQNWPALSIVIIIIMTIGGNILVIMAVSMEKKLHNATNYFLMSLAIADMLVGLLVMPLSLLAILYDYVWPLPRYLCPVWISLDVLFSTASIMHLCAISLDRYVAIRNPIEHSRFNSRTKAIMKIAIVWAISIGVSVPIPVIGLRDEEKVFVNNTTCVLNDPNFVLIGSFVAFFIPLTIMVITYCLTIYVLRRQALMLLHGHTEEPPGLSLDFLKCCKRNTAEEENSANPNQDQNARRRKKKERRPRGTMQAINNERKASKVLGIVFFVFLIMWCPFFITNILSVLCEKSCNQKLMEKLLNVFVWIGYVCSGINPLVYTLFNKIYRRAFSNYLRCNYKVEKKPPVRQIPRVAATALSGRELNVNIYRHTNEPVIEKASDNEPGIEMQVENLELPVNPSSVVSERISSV

[5] = molecular target: T4, 5-hydroxytryptamine receptor 2C (Homo sapiens, UniProt P28335); assay: Agonist activity at human 5HT2C receptor expressed in HEK293 cells assessed as induction of intracellular calcium release measured for 90 secs by fluorescence assay; type: functional, cell-based
T4 sequence (P28335 whole entry): T3 sequence (whole entry)

[6] = molecular target: T3, 5-hydroxytryptamine receptor 2C (Homo sapiens); assay: Agonist activity at human 5HT2C receptor expressed in HEK293 cells assessed as induction of intracellular calcium release at 1 mM measured for 90 secs by fluorescence assay; type: functional, cell-based; how it was run: as §2
[7] = molecular target: T2, 5-hydroxytryptamine receptor 2A; assay: Agonist activity at human 5HT2A receptor expressed in HEK293 cells assessed as induction of intracellular calcium release measured for 90 secs by fluorescence assay; type: functional, cell-based
[8] = molecular target: T4, 5-hydroxytryptamine receptor 2C; assay: Displacement of [3H]mesulergine from human 5HT2C receptor expressed in tsA201 cell membranes after 1 hr by scintillation counting analysis
[9] = molecular target: T2, 5-hydroxytryptamine receptor 2A; assay: biochemical; type: cell-based, tsA201
[10] = molecular target: T3, 5-hydroxytryptamine receptor 2C (Homo sapiens); assay: Agonist activity at human 5HT2C receptor expressed in HEK293 cells assessed as induction of intracellular calcium release by fluorescence assay relative to 5HT; type: functional, cell-based
How it was run: (§3)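 Stable polyclonal 5-HT2A or 5-HT2C HEK293 cells seeded on poly-D-lysine plates (6 × 10⁴ cells/well). Next day loaded with Fluo-4/AM for 1 h at 37 °C in HBSS/20 mM HEPES/1 mM CaCl₂/1 mM MgCl₂/2.5 mM probenecid, pH 7.4. Fluorescence (485 ex/525 em) recorded before and up to 90 s after agonist. Response relative to 5-HT on the same plate. Duplicate, at least three times.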

[11] = molecular target: T2, 5-hydroxytryptamine receptor 2A; assay: Agonist activity at human 5HT2A receptor expressed in HEK293 cells assessed as accumulation of IP1 incubated for 1 hr at 37 degC followed by 15 mins at RT by TR-FRET assay; type: functional, cell-based
[12] = molecular target: T3, 5-hydroxytryptamine receptor 2C (Homo sapiens); assay: Agonist activity at human 5HT2C receptor expressed in HEK293 cells assessed as accumulation of IP1 incubated for 1 hr at 37 degC followed by 15 mins at RT by TR-FRET assay relative to 5HT; type: functional, cell-based
How it was run: (§4)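 Polyclonal HEK293 lines stably expressing human 5-HT2A (variant 1) or 5-HT2C (INI isoform), detached and suspended at 1 × 10⁷ cells/mL in HBSS with 20 mM HEPES, 1 mM CaCl₂, 1 mM MgCl₂, pH 7.4. Ligands in buffer with 40 mM LiCl. Incubated 1 h at 37 °C, then 15 min RT. IP1 read by HTRF 665/615 ratio. Triplicate, at least four times.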

[13] = molecular target: T4, 5-hydroxytryptamine receptor 2C; assay: Agonist activity at human 5HT2C receptor expressed in HEK293 cells assessed as accumulation of IP1 incubated for 1 hr at 37 degC followed by 15 mins at RT by TR-FRET assay; type: functional, cell-based
[14] = molecular target: T2, 5-hydroxytryptamine receptor 2A; assay: Agonist activity at human 5HT2A receptor expressed in HEK293 cells assessed as induction of intracellular calcium release by fluorescence assay relative to 5HT; type: functional, cell-based; how it was run: as §3
[15] = molecular target: T2, 5-hydroxytryptamine receptor 2A; assay: Agonist activity at human 5HT2A receptor expressed in HEK293 cells assessed as accumulation of IP1 incubated for 1 hr at 37 degC followed by 15 mins at RT by TR-FRET assay relative to 5HT; type: functional, cell-based; how it was run: as §4
[16] = molecular target: T1, 5-hydroxytryptamine receptor 2C (Rattus norvegicus); assay: Displacement of [125I]-N-(p-I-Bn)-THAZ from 5HT2C receptor in rat midbrain membrane after 1 hr by scintillation counting analysis; type: cell membranes
[17] = molecular target: T1, 5-hydroxytryptamine receptor 2C (Rattus norvegicus); assay: Displacement of [125I]-N-(p-I-Bn)-THAZ from 5HT2C receptor in rat hippocampal membrane after 1 hr by scintillation counting analysis; type: cell membranes; details: Hippocampus
[18] = molecular target: T1, 5-hydroxytryptamine receptor 2C (Rattus norvegicus); assay: Displacement of [125I]-N-(p-I-Bn)-THAZ from 5HT2C receptor in rat cerebellum membrane after 1 hr by scintillation counting analysis; type: cell membranes
[19] = molecular target: T1, 5-hydroxytryptamine receptor 2C (Rattus norvegicus); assay: Displacement of [125I]-N-(p-I-Bn)-THAZ from 5HT2C in rat cerebral cortex membrane up to 50 uM after 1 hr by scintillation counting analysis; type: cell membranes
[20] = molecular target: T2, 5-hydroxytryptamine receptor 2A; assay: Agonist activity at human 5HT2A receptor expressed in HEK293 cells assessed as induction of intracellular calcium release up to 1000 uM measured up to 90 secs by fluorescence assay; type: functional, cell-based; how it was run: as §3

T2 sequence (P28223 whole entry): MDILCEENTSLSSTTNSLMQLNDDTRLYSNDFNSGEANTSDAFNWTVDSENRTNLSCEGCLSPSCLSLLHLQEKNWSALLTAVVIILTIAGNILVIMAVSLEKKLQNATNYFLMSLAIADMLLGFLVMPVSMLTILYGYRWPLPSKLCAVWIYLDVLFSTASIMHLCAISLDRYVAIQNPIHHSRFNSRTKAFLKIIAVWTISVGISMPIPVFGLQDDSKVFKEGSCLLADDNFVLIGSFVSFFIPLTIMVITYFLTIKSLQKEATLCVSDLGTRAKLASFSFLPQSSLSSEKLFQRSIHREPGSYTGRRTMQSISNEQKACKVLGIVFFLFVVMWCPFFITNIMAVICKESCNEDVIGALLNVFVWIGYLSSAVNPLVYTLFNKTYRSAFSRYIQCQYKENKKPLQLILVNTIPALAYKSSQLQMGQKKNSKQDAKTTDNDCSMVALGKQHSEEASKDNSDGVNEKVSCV

`CC(=O)OCC[N+](C)(C)C` was tested, and the Activity [1] was “inactive”.
`CCn1oc2c(c1=O)CCNC2` was tested, and the Activity [2] was “inactive”, the Activity [3] was “inactive” and the Activity [4] was “inactive”. For the same compound, the EC50 ([5]; hek293, read-out: EC50) was > 1000 µM, the EC50 ([5]; read-out: pEC50 (converted)) was > 1000 µM and the Activity [6] was “inactive”. The EC50 ([7]; hek293, read-out: EC50) was > 1000 µM and the EC50 ([7]; read-out: pEC50 (converted)) was > 1000 µM.
`CCOc1noc2c1CCN(C)CC2` was tested, and the Activity [2] was “inactive”, the Activity [3] was “inactive” and the Activity [4] was “inactive”. The Ki [8] was > 300 µM, the EC50 ([5]; hek293, read-out: EC50) was > 1000 µM and the EC50 ([5]; read-out: pEC50 (converted)) was > 1000 µM. For the same compound, the Activity [6] was “inactive”, the EC50 ([7]; hek293, read-out: EC50) was > 1000 µM and the EC50 ([7]; read-out: pEC50 (converted)) was > 1000 µM. The Ki ([9]; read-out: Ki) was > 300 µM and the Ki ([9]; read-out: pKi (converted)) was > 316 µM.
`Cn1c2c(c3ccccc31)CCNCC2` [PNU-22394] showed an Emax [10] of 101%, an EC50 [11] of 0.21 µM and an Emax [12] of 97%. The EC50 [13] was 0.12 µM, the Emax [14] was 102% and the EC50 ([5]; read-out: EC50) was 0.0077 µM. The EC50 ([7]; read-out: EC50) was 0.023 µM and the Emax [15] was 98%.
With `NC[C@H](O)c1ccc(O)c(O)c1` the Activity [1] was “inactive”.
With `C[C@H](N)Cn1ccc2cc(F)c(Cl)cc21` the Emax [10] was 111%, the Emax [14] was 117% and the EC50 ([5]; read-out: EC50) was 0.0047 µM. It also gave an EC50 ([7]; read-out: EC50) of 0.027 µM.
For `Cn1oc2c(c1=O)CNCC2`, the Activity [2] was “inactive”, the Activity [3] was “inactive” and the Activity [4] was “inactive”. For the same compound, the EC50 ([5]; hek293, read-out: EC50) was > 1000 µM, the EC50 ([5]; read-out: pEC50 (converted)) was > 1000 µM and the Activity [6] was “inactive”. The EC50 ([7]; hek293, read-out: EC50) was > 1000 µM and the EC50 ([7]; read-out: pEC50 (converted)) was > 1000 µM.
`NCCc1c[nH]c2ccc(O)cc12` was tested, and the Activity [16] was “inactive”, the Activity [17] was “inactive” and the Activity [18] was “inactive”. For the same compound, the Activity [19] was “inactive”.
For `COc1noc2c1CCNCC2`, the Activity [20] was “Active”, the Emax [10] was 80% and the Ki [8] was 300 µM. For the same compound, the EC50 ([5]; read-out: EC50) was 12 µM and the Ki ([9]; read-out: Ki) was 300 µM.
With `CN1CCc2on(C)c(=O)c2CC1` the Activity [2] was “inactive”, the Activity [3] was “inactive” and the Activity [4] was “inactive”. For the same compound, the Ki [8] was > 300 µM, the EC50 ([5]; hek293, read-out: EC50) was > 1000 µM and the EC50 ([5]; read-out: pEC50 (converted)) was > 1000 µM. The Activity [6] was “inactive”, the EC50 ([7]; hek293, read-out: EC50) was > 1000 µM and the EC50 ([7]; read-out: pEC50 (converted)) was > 1000 µM. For the same compound, the Ki ([9]; read-out: Ki) was > 300 µM and the Ki ([9]; read-out: pKi (converted)) was > 316 µM.
With `NCCCC(=O)O` the Activity [1] was “inactive”.
With `CCn1oc2c(c1=O)CCN(C)CC2` the Activity [2] was “inactive”, the Activity [3] was “inactive” and the Activity [4] was “inactive”. For the same compound, the Ki [8] was > 300 µM, the EC50 ([5]; hek293, read-out: EC50) was > 1000 µM and the EC50 ([5]; read-out: pEC50 (converted)) was > 1000 µM. For the same compound, the Activity [6] was “inactive”, the EC50 ([7]; hek293, read-out: EC50) was > 1000 µM and the EC50 ([7]; read-out: pEC50 (converted)) was > 1000 µM. The Ki ([9]; read-out: Ki) was > 300 µM and the Ki ([9]; read-out: pKi (converted)) was > 316 µM.
For `O=c1c2c(on1Cc1ccccc1)CCNC2`, the Activity [2] was “inactive”, the Activity [3] was “inactive” and the Activity [4] was “inactive”. The EC50 ([5]; hek293, read-out: EC50) was > 1000 µM, the EC50 ([5]; read-out: pEC50 (converted)) was > 1000 µM and the Activity [6] was “inactive”. For the same compound, the EC50 ([7]; hek293, read-out: EC50) was > 1000 µM and the EC50 ([7]; read-out: pEC50 (converted)) was > 1000 µM.
Work on `O=c1c2c(on1Cc1cccc(I)c1)CCNCC2` yielded a Ki [8] of 4.8 µM.
